Assay results collected from several papers.
Each line is one published result; the experiments were not run side by side.
Target: Receptor-interacting serine/threonine-protein kinase 1 (RIPK1, Homo sapiens, UniProt Q13546)
Residues used in one study (Q13546 1-671): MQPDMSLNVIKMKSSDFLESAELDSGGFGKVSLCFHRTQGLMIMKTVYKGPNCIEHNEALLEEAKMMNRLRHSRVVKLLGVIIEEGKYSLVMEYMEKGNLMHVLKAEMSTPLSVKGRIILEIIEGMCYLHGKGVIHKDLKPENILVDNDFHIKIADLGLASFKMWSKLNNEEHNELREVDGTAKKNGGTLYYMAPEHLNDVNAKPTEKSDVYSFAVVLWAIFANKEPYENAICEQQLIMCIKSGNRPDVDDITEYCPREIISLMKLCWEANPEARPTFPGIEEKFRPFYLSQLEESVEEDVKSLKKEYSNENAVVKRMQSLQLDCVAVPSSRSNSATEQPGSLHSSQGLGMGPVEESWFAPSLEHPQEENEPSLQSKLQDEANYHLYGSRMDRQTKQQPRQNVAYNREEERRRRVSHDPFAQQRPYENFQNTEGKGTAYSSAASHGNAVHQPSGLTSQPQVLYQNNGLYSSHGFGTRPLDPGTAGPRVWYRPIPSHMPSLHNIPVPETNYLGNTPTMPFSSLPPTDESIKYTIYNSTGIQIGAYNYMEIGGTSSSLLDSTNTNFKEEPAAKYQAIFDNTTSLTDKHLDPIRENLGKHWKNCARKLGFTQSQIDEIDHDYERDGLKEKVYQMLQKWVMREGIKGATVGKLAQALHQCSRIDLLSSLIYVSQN

| SMILES | effect on | method | tested at | remaining binding [%] |
| --- | --- | --- | --- | --- |
| COc1cnc(Nc2cccc(S(N)(=O)=O)c2)nc1N1CCN(c2ccccc2)C(=O)C1 | binding | competition with immobilised ligand | 1 µM | 100 |
| Cc1cnn2ncc(-c3ccnc(N(C)C)n3)c2c1 | binding | – | 1 µM | 100 |
| O=C(NCCCN1CCOCC1)c1ccc(Nc2ncc(Cl)c(-c3ccc(Cl)s3)n2)cc1 | binding | competition with immobilised ligand | 1 µM | 45 |
| C=CC(=O)N1CCC(C(=O)NCC(=O)N2CCN(c3nc(-c4cnc(N)nc4C(F)F)nc(N4CCOCC4)n3)CC2)CC1 | binding | competition with immobilised ligand | 1 µM | 100 |
| CCC(=O)N[C@H]1CC[C@@H](C(=O)N(C)c2ccc(-c3nc4ccccc4o3)cc2)C1 | cell-free assay | competition with immobilised ligand | 1 µM | 100 |
| c1cnn2ncc(-c3ccnc(N4CCC45COC5)n3)c2c1 | binding | – | 1 µM | 83 |
| COc1cc(-c2cn(C3CCc4c(F)cccc4N(CC(F)(F)F)C3=O)nn2)ccc1-n1cnc(C)c1 (stereo not shown) | cell-free assay | competition with immobilised ligand | 1 µM | 100 |
| CC1CCCN1c1nccc(-c2cnn3ncccc23)n1 (stereo not shown) | binding | – | 1 µM | 100 |
| COc1ncc2cc3ccccc3nc2c1C#N | cell-free assay | competition with immobilised ligand | 5 µM | 100 |
| N[C@@H]1CCN(c2nccc(-c3cnn4ncccc34)n2)C1 | binding | – | 1 µM | 100 |
| O=C(NCCCN1CCOCC1)c1ccc(Nc2nccc(-c3cc4ccccc4s3)n2)cc1 | binding | competition with immobilised ligand | 1 µM | 65 |
| C[C@@H]1CCN(c2nccc(-c3cnn4ncccc34)n2)C1 | binding | – | 1 µM | 100 |
| CNCc1ccccc1-c1csc([C@@H](C)Nc2nc(C)nc3cc(OC)c(OC)cc23)c1 | cell-free assay | competition with immobilised ligand | 1 µM | 97 |
| O=C(NCC1CCOCC1)c1n[nH]cc1NC(=O)c1c(F)cccc1F | binding | competition with immobilised ligand | 1 µM | 94 |
| CCN1CCN(Cc2ccc(C(=O)Nc3ccc(C)c(Oc4ccc5c(c4)CC(=O)N5)c3)cc2C(F)(F)F)CC1 | binding | competition with immobilised ligand | 1 µM | 86 |
| O=C1CCc2cc(Nc3cc(OC4CCOCC4)c([N+](=O)[O-])cc3Cl)ccc2N1 | cell-free assay | competition with immobilised ligand | 1 µM | 100 |
| CNC(=O)[C@@H]1CC[C@@H](n2c(-c3ccc4cnccc4c3)nc3ccc(C(=O)NCc4cccc(C(N)=O)c4)cc32)C1 | binding | competition with immobilised ligand | 1 µM | 100 |
| CCc1ccccc1C(=O)Nc1n[nH]c2c(C)c(F)c(C3C(C#N)=C(C)N(C)C(C)=C3C#N)cc12 | cell-free assay | competition with immobilised ligand | 1 µM | 100 |
| O=C(c1ccc(Nc2ncc(Cl)c(-c3ccc(Cl)s3)n2)cc1)N1CCC(N2CCCC2)CC1 | binding | competition with immobilised ligand | 1 µM | 0.5 |
